The source of these data is ChEMBL document CHEMBL2417460, “Synthesis and biological evaluation of berberine-thiophenyl hybrids as multi-functional agents: Inhibition of acetylcholinesterase, butyrylcholinesterase, and Aβ aggregation and antioxidant activity” (Bioorg Med Chem, 2013).

Structures are written as SMILES. Activity calls are given as the source filed them. No cut-off for these calls is given here.

Assay [1] concerns the target Amyloid-beta precursor protein (Homo sapiens) (UniProt P05067). Nature of the assay: Inhibition of amyloid beta (1-42) (unknown origin) aggregation at 20 uM after 48 hrs by thioflavin-T based fluorimetric assay relative to control. An outline of the steps:
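HFIP-pretreated Aβ1–42 was resolubilised in 50 mM phosphate buffer, pH 7.4, and incubated at 37 °C for 48 h (50 μM final peptide) with or without compound at 20 μM. Samples were diluted into 50 mM glycine–NaOH, pH 8.0, containing thioflavin T and scanned for 300 s (ex 450/em 485 nm). Plateau values were averaged after subtracting ThT background.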

Assay [2] in a line: Antioxidant activity assessed as ratio of umol of trolox equivalent to umol of compound after 10 mins by oxygen radical absorbance capacity-fluorescein assay. Type of assay: functional. An outline of the steps: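 Fluorescein 300 nM final was preincubated with antioxidant for 10 min at 37 °C, then AAPH was added to 12 mM final. Fluorescence (ex 485/em 535 nm) was read every 60 s for 4 h. Samples were run at […] against a Trolox calibration and an FL+AAPH blank in phosphate buffer. Results are expressed as Trolox equivalents, with mixtures in triplicate and ≥3 independent runs.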

Assay [3] concerns the target T1, Acetylcholinesterase (Electrophorus electricus, UniProt O42275). Nature of the assay: Inhibition of electric eel AChE using acetylthiocholine chloride as substrate preincubated for 15 mins prior to substrate addition by Ellman's method.
Assay [4] is described as follows: Antioxidant activity assessed as H2O2 scavenging activity measured as compound remaining at 100 uM after 72 hrs by LC/MS analysis. Type of assay: functional.
Assay [5] in a line: Antioxidant activity assessed as H2O2 scavenging activity at 100 uM after 72 hrs by spectrophotometric analysis. Type of assay: functional. An outline of the steps:
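Compound solution was added to H2O2 (0.1 mM) in 0.1 M phosphate buffer, pH 7.4, and incubated for 72 h at 37 °C. Phenol red (0.2 mg/mL) plus horseradish peroxidase (0.4 mg/mL) was added; after 15 min, 1 M NaOH was added and absorbance read at 610 nm. Percent H2O2 reduction = (A_H2O2 − A_sample)/A_H2O2 × 100, with the control holding acetone and no compound.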

The target of assay [6] is T1, Acetylcholinesterase. Briefly: Mixed-type inhibition of electric eel AChE using acetylthiocholine chloride as substrate by Lineweaver-Burk plot analysis. An outline of the steps:
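Electric eel AChE was pre-incubated with inhibitor at 37 °C for 15 min in 0.1 M phosphate buffer, pH 8.0, with DTNB, then substrate was added. Absorbance at 412 nm was followed at 60 s intervals at 37 °C. Reciprocal plots of initial velocity versus substrate concentration defined the inhibition type.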

Sequence of Amyloid-beta precursor protein (Homo sapiens) (P05067 whole entry): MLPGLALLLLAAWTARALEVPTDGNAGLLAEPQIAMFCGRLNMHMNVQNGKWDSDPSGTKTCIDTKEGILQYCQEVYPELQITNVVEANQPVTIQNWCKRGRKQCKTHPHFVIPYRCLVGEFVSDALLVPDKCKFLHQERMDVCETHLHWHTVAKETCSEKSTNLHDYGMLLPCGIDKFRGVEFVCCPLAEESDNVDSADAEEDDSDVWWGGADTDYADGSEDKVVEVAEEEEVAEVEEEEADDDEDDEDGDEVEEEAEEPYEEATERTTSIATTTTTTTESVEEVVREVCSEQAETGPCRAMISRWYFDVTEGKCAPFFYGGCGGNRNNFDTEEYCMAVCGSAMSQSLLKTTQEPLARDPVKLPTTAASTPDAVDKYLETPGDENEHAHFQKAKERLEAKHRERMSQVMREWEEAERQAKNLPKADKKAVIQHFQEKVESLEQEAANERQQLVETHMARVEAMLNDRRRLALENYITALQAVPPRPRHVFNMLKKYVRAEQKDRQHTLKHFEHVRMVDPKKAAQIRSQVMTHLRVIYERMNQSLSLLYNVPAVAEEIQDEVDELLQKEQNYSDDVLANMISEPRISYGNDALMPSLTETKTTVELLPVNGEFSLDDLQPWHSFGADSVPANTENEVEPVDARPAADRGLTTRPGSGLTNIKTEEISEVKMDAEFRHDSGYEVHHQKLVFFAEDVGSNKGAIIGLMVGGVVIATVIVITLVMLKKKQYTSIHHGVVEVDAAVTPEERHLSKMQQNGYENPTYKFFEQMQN
T1 sequence (O42275 whole entry): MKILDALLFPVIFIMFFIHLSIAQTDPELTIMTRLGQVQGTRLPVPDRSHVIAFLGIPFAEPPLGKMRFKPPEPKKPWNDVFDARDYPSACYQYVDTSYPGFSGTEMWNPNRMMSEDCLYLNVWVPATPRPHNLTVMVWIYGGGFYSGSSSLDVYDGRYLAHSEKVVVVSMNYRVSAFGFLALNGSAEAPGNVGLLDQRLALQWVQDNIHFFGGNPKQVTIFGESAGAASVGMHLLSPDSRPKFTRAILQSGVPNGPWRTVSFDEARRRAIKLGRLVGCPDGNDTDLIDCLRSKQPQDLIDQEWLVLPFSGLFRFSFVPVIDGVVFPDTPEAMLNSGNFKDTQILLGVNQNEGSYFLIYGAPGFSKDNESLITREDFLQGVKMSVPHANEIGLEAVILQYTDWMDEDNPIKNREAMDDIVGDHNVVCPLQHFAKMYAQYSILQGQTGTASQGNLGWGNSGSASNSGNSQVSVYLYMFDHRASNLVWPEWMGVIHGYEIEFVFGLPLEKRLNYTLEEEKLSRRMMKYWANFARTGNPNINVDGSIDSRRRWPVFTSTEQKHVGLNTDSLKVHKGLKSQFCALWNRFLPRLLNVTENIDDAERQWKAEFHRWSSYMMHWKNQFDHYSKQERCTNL

In turn, `COc1ccc2cc3[n+](cc2c1OCCSc1ccccc1)CCc1cc2c(cc1-3)OCO2` gave an inhibition in assay [1] of 70.4%. In assay [2], the Activity turned out to be 0.89 equiv. At Acetylcholinesterase [3], this molecule yielded a concentration for half-maximal inhibition (IC50) of 177 nM.

For `Oc1ccc(/C=C/c2cc(O)cc(O)c2)cc1`, in assay [1], the inhibition is 61.1%.

Consider `COc1ccc2cc3[n+](cc2c1OCCSc1ccc(Cl)cc1)CCc1cc2c(cc1-3)OCO2`, for which, in assay [2], the Activity was found to be 0.82 equiv. This molecule also registered a half-maximal inhibitory concentration (IC50) against Acetylcholinesterase [3] of 484 nM.

As for `COc1ccc2cc3[n+](cc2c1OCCSc1ccc(C)cc1)CCc1cc2c(cc1-3)OCO2`, the inhibition in assay [1] came to 70%. For the same molecule, the Activity in assay [2] amounted to 1.86 equiv. Further, inhibition on Acetylcholinesterase [3] was half-maximal at 299 nM (IC50).

For the molecule `COc1ccc2cc3[n+](cc2c1OCCCCCCSc1ccccc1)CCc1cc2c(cc1-3)OCO2`, the Activity in assay [2] came to 0.77 equiv. Besides, the IC50 against Acetylcholinesterase [3] was 972 nM.

In assay [1], `COc1ccc2cc3[n+](cc2c1OCCSc1ccccc1F)CCc1cc2c(cc1-3)OCO2` came in with an inhibition of 73.3%. For the same molecule, the Activity in assay [2] amounted to 1.15 equiv. This molecule also showed an IC50 against Acetylcholinesterase [3] of 87 nM.

Turning to `COc1ccc2cc3[n+](cc2c1OCCSc1ccccc1C)CCc1cc2c(cc1-3)OCO2`, the inhibition in assay [1] came out at 73.4%. The outcome in assay [4] and in assay [5] was Active. Moreover, in assay [2], the Activity is 1.11 equiv. At Acetylcholinesterase [6], this molecule displayed an inhibitory constant (Ki) of 71 nM. The molecule further yielded an IC50 on Acetylcholinesterase [3] of 77 nM.

On to `COc1ccc2cc3[n+](cc2c1OCCSc1cccc(C)c1)CCc1cc2c(cc1-3)OCO2`, for which the inhibition in assay [1] stood at 72.3%. In addition, in assay [2], the Activity stood at 1.32 equiv. This molecule gave an IC50 against Acetylcholinesterase [3] of 207 nM.

In turn, `COc1ccc2cc3[n+](cc2c1OCCCCSc1ccccc1)CCc1cc2c(cc1-3)OCO2` came in with an inhibition in assay [1] of 69.1%. Besides, in assay [2], the Activity turned out to be 0.95 equiv. For the same molecule, the 50% inhibitory concentration (IC50) against Acetylcholinesterase [3] was 192 nM.

In assay [1], `COc1ccc2cc3[n+](cc2c1OCCSc1ccccc1Cl)CCc1cc2c(cc1-3)OCO2` showed an inhibition of 65.1%. Moreover, the Activity in assay [2] was 0.75 equiv. On Acetylcholinesterase [6], affinity was put at a Ki of 18 nM. In addition, half-maximal inhibition at Acetylcholinesterase [3] (IC50) required 42 nM.

`CCc1ccccc1SCCOc1c(OC)ccc2cc3[n+](cc12)CCc1cc2c(cc1-3)OCO2` came in with an inhibition in assay [1] of 74.8%. Also, the Activity in assay [2] was determined as 1.01 equiv. The molecule further gave an IC50 against Acetylcholinesterase [3] of 83 nM.

For `COc1ccc2cc3[n+](cc2c1OC)CCc1cc2c(cc1-3)OCO2`, in assay [1], the inhibition was found to be 35.5%. Besides, the Activity in assay [2] stood at 0.4 equiv.

Turning to `COc1ccccc1SCCOc1c(OC)ccc2cc3[n+](cc12)CCc1cc2c(cc1-3)OCO2`, the inhibition in assay [1] is 76.8%. In addition, the Activity in assay [2] stood at 1.94 equiv. The same molecule yielded an IC50 on Acetylcholinesterase [3] of 151 nM.

In the case of `COc1ccc2cc3[n+](cc2c1OCCCCCSc1ccccc1)CCc1cc2c(cc1-3)OCO2`, the Activity in assay [2] is 0.89 equiv. At Acetylcholinesterase [3], the half-maximal inhibitory concentration (IC50) came out at 543 nM.

Regarding `COc1ccc2cc3[n+](cc2c1OCCSc1cccc(Cl)c1)CCc1cc2c(cc1-3)OCO2`, the Activity in assay [2] was 0.47 equiv. The molecule further gave an IC50 at Acetylcholinesterase [3] of 233 nM.

As for `COc1ccc2cc3[n+](cc2c1OCCCSc1ccccc1)CCc1cc2c(cc1-3)OCO2`, the inhibition in assay [1] turned out to be 70.6%. Further, the Activity in assay [2] came out at 0.94 equiv. Also, the IC50 on Acetylcholinesterase [3] worked out at 257 nM.

As a reminder, the inhibition is the share of the control response that was lost under treatment. Low values mean a response near the control, high ones a response far below the control. For orientation: IC50 means the midpoint of a concentration-inhibition curve. As a reminder, the Ki is the equilibrium dissociation constant of an inhibitor or competing ligand from its target. A lower Ki goes with tighter binding.
